Assay results as given in ChEMBL document CHEMBL5696442, “Discovery of type II inhibitors of TGFβ-activated kinase 1 (TAK1) and mitogen-activated protein kinase kinase kinase kinase 2 (MAP4K2)” (J Med Chem, 2015).
Active and inactive are the calls of the source. The rule behind the calls is not given here.

Tests used:
BaF3 [1] = test: Antiproliferative activity against parental mouse BaF3 cells harbouring Bcr/Abl assessed reduction in cell viability measured after 48 hrs by Celltiter-glo assay; type: functional, cell-based; details: BaF3, 48 h
Summary of the method: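 Cells were grown with serial dilutions of compound for 48 h, and viability was read by CellTiter-Glo. IC50 was derived from the dose–response curve. Parental Ba/F3 cells were grown in the presence of interleukin 3. The BCR-ABL line is BCR-ABL-dependent Ba/F3.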

[2] = molecular target: T1, Tyrosine-protein kinase ABL1 (Homo sapiens, UniProt P00519); test: Inhibition of ABL ACT labeling site in human Huh-7 cell lysate at 1 uM by KiNativ Profiling analysis relative to control; type: subcellular
[3] = molecular target: T2, Mitogen-activated protein kinase kinase kinase 20 (Homo sapiens, UniProt Q9NYL2); test: Inhibition of ZAK (unknown origin) Lys1 labeling site by KiNativ Profiling analysis
Target sequence in this assay (Q9NYL2 whole entry): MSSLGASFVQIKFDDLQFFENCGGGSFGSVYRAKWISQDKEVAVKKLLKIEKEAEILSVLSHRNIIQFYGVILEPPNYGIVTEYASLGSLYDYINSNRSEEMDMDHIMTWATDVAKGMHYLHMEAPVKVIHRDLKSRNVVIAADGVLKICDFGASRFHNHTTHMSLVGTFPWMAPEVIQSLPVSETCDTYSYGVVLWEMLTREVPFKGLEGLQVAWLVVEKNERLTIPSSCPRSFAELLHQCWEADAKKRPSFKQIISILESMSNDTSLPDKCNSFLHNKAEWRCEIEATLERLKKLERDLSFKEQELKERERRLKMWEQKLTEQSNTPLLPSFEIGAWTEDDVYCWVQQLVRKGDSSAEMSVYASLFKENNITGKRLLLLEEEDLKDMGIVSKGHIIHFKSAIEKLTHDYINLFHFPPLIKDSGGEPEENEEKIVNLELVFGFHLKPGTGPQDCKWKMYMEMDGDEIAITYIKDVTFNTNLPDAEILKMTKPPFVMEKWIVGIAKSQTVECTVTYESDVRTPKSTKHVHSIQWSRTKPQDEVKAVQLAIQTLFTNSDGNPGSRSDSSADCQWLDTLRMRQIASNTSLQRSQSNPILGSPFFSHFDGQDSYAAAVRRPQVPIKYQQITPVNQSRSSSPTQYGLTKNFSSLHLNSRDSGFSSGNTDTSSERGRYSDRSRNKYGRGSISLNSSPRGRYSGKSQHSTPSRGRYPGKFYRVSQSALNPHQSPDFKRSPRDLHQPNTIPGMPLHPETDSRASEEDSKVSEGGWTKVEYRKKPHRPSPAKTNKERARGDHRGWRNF

BaF3 [4] = test: Antiproliferative activity against parental mouse BaF3 cells assessed reduction in cell viability measured after 48 hrs by Celltiter-glo assay; type: functional, cell-based; details: BaF3, 48 h
[5] = molecular target: T2, Mitogen-activated protein kinase kinase kinase 20; test: Inhibition of ZAK Lys1 labeling site in human Huh-7 cell lysate at 1 uM by KiNativ Profiling analysis relative to control; type: subcellular
Target sequence in this assay (Q9NYL2 2-800 limits assumed): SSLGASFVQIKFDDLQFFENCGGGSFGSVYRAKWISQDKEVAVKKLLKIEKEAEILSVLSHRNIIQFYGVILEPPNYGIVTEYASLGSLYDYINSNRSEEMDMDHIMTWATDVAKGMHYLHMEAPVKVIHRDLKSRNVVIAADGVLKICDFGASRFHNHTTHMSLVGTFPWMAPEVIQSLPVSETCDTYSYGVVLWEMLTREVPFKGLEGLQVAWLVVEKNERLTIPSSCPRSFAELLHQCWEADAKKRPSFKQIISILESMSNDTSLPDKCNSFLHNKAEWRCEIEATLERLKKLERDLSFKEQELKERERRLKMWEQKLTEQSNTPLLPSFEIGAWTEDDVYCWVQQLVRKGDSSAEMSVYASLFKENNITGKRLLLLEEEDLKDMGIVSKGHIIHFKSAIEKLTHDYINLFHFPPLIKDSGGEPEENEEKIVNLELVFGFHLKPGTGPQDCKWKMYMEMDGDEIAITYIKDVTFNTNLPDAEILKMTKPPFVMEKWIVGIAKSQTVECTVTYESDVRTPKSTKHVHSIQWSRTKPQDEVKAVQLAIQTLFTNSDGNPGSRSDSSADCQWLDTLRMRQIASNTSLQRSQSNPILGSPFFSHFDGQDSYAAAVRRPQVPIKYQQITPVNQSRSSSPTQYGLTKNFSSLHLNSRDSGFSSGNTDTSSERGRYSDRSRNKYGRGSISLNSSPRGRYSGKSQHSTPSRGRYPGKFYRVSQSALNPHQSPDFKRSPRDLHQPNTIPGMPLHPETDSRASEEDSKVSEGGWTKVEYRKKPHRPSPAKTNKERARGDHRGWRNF

[6] = molecular target: T1, Tyrosine-protein kinase ABL1; test: Inhibition of ABL Lys1 labeling site in human Huh-7 cell lysate at 1 uM by KiNativ Profiling analysis relative to control; type: subcellular
[7] = molecular target: T3, Mitogen-activated protein kinase kinase kinase 7 (Homo sapiens, UniProt O43318); test: Inhibition of TAK1 (unknown origin) Lys2 labeling site by KiNativ Profiling analysis
T3 sequence (O43318 whole entry): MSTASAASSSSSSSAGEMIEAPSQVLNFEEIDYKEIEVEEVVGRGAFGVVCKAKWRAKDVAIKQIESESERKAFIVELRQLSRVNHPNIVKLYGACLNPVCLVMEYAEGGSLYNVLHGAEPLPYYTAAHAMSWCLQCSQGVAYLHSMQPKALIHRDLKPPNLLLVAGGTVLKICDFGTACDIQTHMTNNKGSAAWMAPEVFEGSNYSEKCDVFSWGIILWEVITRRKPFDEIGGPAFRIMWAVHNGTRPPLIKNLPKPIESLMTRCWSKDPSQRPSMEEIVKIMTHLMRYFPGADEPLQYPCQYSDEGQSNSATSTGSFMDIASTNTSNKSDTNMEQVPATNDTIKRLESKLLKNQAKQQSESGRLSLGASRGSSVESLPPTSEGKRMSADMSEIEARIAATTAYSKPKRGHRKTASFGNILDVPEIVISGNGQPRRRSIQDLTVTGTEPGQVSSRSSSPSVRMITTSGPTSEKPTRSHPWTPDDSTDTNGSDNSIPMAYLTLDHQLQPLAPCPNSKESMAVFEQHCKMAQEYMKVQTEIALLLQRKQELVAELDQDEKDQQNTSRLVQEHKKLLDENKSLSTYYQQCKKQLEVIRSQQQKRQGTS

[8] = molecular target: T4, Mitogen-activated protein kinase 14 (Homo sapiens, UniProt Q16539); test: Inhibition of p38 alpha in human Huh-7 cell lysate at 1 uM by KiNativ Profiling analysis relative to control; type: subcellular
[9] = molecular target: T5, Mitogen-activated protein kinase kinase kinase 7 (Homo sapiens) (UniProt O43318); test: Inhibition of TAK1 Lys2 labeling site in human A-375 cells at 0.5 uM by KiNativ Profiling analysis relative to control; type: cell-based
T5 sequence (whole entry): T3 sequence (O43318 whole entry)

[10] = molecular target: T6, Mitogen-activated protein kinase kinase kinase kinase 2 (Homo sapiens, UniProt Q12851); test: Inhibition of MAP4K2 (unknown origin) Lys1 labeling site by KiNativ Profiling analysis
T6 sequence (Q12851 whole entry): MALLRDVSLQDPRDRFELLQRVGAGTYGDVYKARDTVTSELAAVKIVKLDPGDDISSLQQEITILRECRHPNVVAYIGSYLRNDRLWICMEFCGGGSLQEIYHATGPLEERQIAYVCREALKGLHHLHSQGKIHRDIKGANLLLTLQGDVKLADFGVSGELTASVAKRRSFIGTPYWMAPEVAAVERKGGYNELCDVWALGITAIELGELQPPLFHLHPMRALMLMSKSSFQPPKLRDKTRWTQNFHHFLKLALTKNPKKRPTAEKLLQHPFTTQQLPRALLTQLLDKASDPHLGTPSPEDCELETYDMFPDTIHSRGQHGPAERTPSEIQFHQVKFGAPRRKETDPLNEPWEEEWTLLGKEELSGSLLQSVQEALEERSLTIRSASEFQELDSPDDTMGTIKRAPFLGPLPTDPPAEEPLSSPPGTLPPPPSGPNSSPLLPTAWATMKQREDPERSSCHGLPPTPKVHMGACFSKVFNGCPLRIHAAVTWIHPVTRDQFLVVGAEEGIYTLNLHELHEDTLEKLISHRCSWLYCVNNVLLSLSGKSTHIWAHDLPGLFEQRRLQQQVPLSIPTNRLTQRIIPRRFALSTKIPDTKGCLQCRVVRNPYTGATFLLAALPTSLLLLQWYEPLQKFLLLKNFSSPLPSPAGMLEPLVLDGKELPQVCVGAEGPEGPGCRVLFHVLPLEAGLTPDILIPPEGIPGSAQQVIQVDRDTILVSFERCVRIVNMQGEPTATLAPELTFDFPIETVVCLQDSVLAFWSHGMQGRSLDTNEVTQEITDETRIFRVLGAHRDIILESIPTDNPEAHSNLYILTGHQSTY

[11] = molecular target: T4, Mitogen-activated protein kinase 14; test: Inhibition of p38 alpha (unknown origin) by KiNativ Profiling analysis
[12] = molecular target: T7, Mitogen-activated protein kinase kinase kinase kinase 2 (Homo sapiens) (UniProt Q12851); test: Inhibition of MAP4K2 Lys1 labeling site in human A-375 cells at 0.5 uM by KiNativ Profiling analysis relative to control; type: cell-based
T7 sequence (whole entry): T6 sequence (Q12851 whole entry)

L929 = test: Inhibition of TNF alpha induced IKKalpha/beta phosphorylation level in mouse L929 cells at 100 nM preincubated for 30 mins followed by TNF alpha stimulation and measured after 5 mins by Western blot analysis; type: functional, cell-based
Summary of the method: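 Mouse L929 cells were pretreated with compound at 100 nM for 30 min, then stimulated with TNFα for 5 min. Lysates were Western blotted for phospho-IKKα/β, with tubulin as loading control.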

[13] = molecular target: T8, Tyrosine-protein kinase CSK (Homo sapiens, UniProt P41240); test: Inhibition of CSK ACT labeling site in human Huh-7 cell lysate at 1 uM by KiNativ Profiling analysis relative to control; type: subcellular
Target sequence in this assay (P41240 2-450 limits assumed): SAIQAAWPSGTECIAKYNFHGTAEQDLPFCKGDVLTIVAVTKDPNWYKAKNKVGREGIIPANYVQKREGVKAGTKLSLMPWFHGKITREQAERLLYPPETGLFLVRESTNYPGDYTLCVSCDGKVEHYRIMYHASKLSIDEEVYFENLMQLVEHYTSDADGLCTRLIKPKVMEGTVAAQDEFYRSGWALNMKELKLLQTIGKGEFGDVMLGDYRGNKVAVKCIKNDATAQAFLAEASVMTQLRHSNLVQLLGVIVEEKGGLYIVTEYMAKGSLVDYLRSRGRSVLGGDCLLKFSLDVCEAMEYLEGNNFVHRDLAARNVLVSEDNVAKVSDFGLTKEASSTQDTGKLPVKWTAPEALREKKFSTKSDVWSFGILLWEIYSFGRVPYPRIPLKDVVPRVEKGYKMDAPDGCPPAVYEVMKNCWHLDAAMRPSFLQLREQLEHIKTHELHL

[14] = molecular target: T8, Tyrosine-protein kinase CSK; test: Inhibition of CSK (unknown origin) ACT labeling site by KiNativ Profiling analysis
Target sequence in this assay (P41240 whole entry): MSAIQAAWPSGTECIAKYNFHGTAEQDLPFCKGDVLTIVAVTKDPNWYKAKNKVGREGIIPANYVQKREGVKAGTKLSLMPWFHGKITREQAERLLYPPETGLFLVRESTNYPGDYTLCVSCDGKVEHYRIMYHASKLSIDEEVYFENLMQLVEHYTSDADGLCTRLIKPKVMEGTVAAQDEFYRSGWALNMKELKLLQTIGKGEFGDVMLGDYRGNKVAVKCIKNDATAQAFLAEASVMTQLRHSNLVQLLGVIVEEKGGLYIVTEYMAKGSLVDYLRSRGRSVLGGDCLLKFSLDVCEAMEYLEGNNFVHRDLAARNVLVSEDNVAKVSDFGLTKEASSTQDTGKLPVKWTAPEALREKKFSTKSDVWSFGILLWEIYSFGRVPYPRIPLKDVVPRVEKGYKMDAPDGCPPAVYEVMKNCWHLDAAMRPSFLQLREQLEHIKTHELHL

T1 sequence (P00519 whole entry): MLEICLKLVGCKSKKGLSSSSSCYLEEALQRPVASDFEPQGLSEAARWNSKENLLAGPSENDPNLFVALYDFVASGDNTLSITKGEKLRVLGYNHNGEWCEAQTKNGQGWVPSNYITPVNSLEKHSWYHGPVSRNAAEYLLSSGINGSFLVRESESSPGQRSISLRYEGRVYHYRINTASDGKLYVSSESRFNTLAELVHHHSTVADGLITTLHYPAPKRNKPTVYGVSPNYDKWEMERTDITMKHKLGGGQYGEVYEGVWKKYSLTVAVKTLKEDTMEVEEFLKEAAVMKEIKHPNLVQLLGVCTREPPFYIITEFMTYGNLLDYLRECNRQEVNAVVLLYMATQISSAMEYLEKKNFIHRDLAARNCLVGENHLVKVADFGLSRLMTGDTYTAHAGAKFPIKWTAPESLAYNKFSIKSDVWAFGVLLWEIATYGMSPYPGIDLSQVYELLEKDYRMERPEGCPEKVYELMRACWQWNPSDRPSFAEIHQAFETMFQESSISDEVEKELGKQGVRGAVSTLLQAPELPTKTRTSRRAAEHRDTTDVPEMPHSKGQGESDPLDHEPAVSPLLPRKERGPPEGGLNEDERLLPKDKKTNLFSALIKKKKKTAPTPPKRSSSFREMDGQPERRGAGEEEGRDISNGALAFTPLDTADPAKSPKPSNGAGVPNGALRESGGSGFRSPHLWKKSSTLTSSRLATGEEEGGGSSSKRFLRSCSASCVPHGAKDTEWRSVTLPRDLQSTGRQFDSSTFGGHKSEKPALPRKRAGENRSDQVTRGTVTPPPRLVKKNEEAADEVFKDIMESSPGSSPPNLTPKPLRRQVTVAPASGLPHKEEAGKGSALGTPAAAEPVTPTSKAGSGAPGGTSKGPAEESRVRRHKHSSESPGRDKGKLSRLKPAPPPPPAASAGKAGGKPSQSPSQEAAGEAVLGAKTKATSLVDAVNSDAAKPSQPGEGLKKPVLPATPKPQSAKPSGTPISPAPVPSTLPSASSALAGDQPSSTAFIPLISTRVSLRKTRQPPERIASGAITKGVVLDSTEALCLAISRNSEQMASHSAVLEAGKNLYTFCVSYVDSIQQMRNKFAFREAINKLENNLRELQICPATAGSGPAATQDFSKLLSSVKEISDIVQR
T4 sequence (Q16539 whole entry): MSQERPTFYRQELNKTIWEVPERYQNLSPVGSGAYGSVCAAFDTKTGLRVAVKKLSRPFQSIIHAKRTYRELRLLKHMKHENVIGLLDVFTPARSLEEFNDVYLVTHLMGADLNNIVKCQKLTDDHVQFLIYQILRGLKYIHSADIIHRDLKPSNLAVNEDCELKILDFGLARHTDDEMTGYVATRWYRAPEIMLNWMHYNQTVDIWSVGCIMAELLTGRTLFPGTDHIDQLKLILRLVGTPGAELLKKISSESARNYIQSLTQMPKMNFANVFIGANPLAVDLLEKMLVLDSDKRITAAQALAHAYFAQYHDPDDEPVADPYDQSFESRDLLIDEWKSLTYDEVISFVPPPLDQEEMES

SMILES | IC50 (BaF3 [1]) [nM] | inhibition [2] [%] | IC50 [3] [nM] | IC50 (BaF3 [4]) [nM] | inhibition [5] [%] | inhibition [6] [%] | IC50 [7] [nM] | inhibition [8] [%] | inhibition [9] [%] | IC50 [10] [nM] | IC50 [11] [nM] | inhibition [12] [%] | inhibition (L929) | inhibition [13] [%] | IC50 [14] [nM]
CCN1CCN(Cc2ccc(NC(=O)c3cccc(/C=C/c4cnc5[nH]ccc5c4OC)c3)cc2C(F)(F)F)CC1 | 10 | 89.6 | 396 | 7100 | 75.3 | 82 | – | – | – | – | – | – | – | – | –
CCN1CCN(c2ccc(NC(=O)c3ccc(C)c(CCc4cnc5[nH]ccc5c4OC)c3)cc2C(F)(F)F)CC1 | 181 | 80.7 | – | 9740 | – | 75.2 | – | – | – | – | – | – | – | – | –
CCN1CCN(Cc2ccc(NC(=O)c3ccc(C)c(/C=C/c4cnc5[nH]ccc5c4OC)c3)cc2)CC1 | 10 | 96.3 | – | 7710 | – | > 80 | – | – | – | – | – | – | – | – | –
CCN1CCN(Cc2ccc(NC(=O)c3cccc(Oc4ccnc5[nH]ccc45)c3)cc2C(F)(F)F)CC1 | 10 | > 96 | – | 7440 | – | – | 119 | 85.8 | 75.6 | 23.8 | 35.9 | > 80 | – | – | –
Cc1cn(-c2cc(NC(=O)c3ccc(C)c(Oc4ccnc5[nH]ccc45)c3)cc(C(F)(F)F)c2)cn1 | – | – | – | – | – | – | 4490 | – | -1.5 | 30.1 | – | 72 | inactive | – | –
CCN1CCN(Cc2ccc(C(=O)Nc3cccc(CCc4cnc5[nH]ccc5c4OC)c3)cc2C(F)(F)F)CC1 | 16 | 90.3 | 179 | > 10000 | 78.4 | > 80 | – | 95.9 | – | – | 555 | – | – | – | –
COc1c(/C=C/c2cc(C(=O)Nc3ccc(OC4CCN(C)CC4)c(C(F)(F)F)c3)ccc2C)cnc2[nH]ccc12 | 10 | 94.5 | – | 7570 | – | > 85 | – | 90.5 | – | – | 63.6 | – | – | – | –
C[S+]([O-])c1ccc(-c2nc(-c3ccc(F)cc3)c(-c3ccncc3)[nH]2)cc1 (stereo not given) | – | – | – | – | – | – | – | – | – | – | – | – | inactive | – | –
CCN1CCN(Cc2ccc(NC(=O)c3ccc(C)c(OCc4cnc5[nH]ccc5c4OC)c3)cc2C(F)(F)F)CC1 | 39 | 96 | – | 8280 | – | > 80 | 150 | 97.3 | 59.6 | 49.4 | 659 | 89.4 | – | 84 | 59
CCN1CCN(Cc2ccc(NC(=O)c3ccc(C)c(Oc4ccnc(NC)n4)c3)cc2C(F)(F)F)CC1 | 85 | 74.6 | 546 | > 10000 | 89.6 | – | 165 | 95.4 | 77.7 | 26.5 | 45.8 | > 85 | – | – | –
CNC(=O)c1ccc(C)c(-n2c(C)cc(OCc3ccc(F)cc3F)c(Br)c2=O)c1 | – | – | – | – | – | – | – | – | – | – | – | – | inactive | – | –
CCN1CCN(Cc2ccc(NC(=O)c3ccc(C)c(Oc4ccnc(C(=O)NC)c4)c3)cc2C(F)(F)F)CC1 | – | – | 447 | – | 82.7 | – | – | 93.1 | – | – | 69.6 | – | – | – | –
Cc1ccc(C(=O)Nc2cc(N3CCN(C)CC3)cc(C(F)(F)F)c2)cc1Oc1ncnc2[nH]ccc12 | – | – | – | – | – | – | 465 | – | 29.3 | 177 | – | 73.6 | – | – | –
CCN1CCN(Cc2ccc(NC(=O)c3ccc(OC)c(Oc4ncnc5[nH]ccc45)c3)cc2C(F)(F)F)CC1 | – | – | – | – | – | – | 292 | – | – | 296 | – | – | – | – | –
COc1c(CCc2cc(C(=O)Nc3cc(-n4cnc(C)c4)cc(C(F)(F)F)c3)ccc2C)cnc2[nH]ccc12 | 10 | 92.2 | 98.2 | 4920 | 95.6 | 80.4 | – | 98.8 | – | – | 5.27 | – | – | – | –
CCN1CCN(Cc2ccc(C(=O)Nc3ccc(C)c(Oc4ccnc5[nH]ccc45)c3)cc2C(F)(F)F)CC1 | – | – | – | – | – | – | – | 88.4 | – | – | 19.5 | – | inactive | – | –
COc1c(/C=C/c2cc(C(=O)Nc3cccc(C(C)(C)C#N)c3)ccc2C)cnc2[nH]ccc12 | 10 | 62.2 | 103 | 3300 | 95.8 | 71.5 | – | – | – | – | – | – | – | 75.7 | 25.1
CCN1CCN(Cc2ccc(NC(=O)c3cccc(CCc4cnc5[nH]ccc5c4OC)c3)cc2C(F)(F)F)CC1 | 387 | 66.4 | 301 | > 10000 | 78 | 83 | – | – | – | – | – | – | – | – | –
COc1c(/C=C/c2cc(C(=O)Nc3ccc(CN4CCC(N(C)C)C4)c(C(F)(F)F)c3)ccc2C)cnc2[nH]ccc12 (stereo not given) | 10 | 66.6 | – | 5470 | – | 47.5 | – | 85 | – | – | 140 | – | – | 75.6 | 25
